The values that follow come from ChEMBL document CHEMBL1154721, “Synthesis, antitumor activity and molecular docking study of novel sulfonamide-Schiff's bases, thiazolidinones, benzothiazinones and their C-nucleoside derivatives” (Eur J Med Chem, 2010).

A word on the Ki: it is a dissociation constant, usually derived from enzyme kinetics or from competition with a known ligand. A higher Ki goes with weaker binding. Broadly, the IC50 is the concentration at which inhibition is half-maximal. Higher therefore signals weaker potency in that assay.

In brackets after ≈: the same amount, converted by molar mass.

Assay [1] in a line: Inhibition of PTK.
Another assay concerns HeLa. Put plainly: Cytotoxicity against human HeLa cells after 48 hrs by SRB assay. The class given is functional, cell-based. The gist of the method: (§1)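 Cells were seeded and left 24 h to attach before dosing, then exposed to test compound at […], in triplicate wells per dose. Incubation was 48 h at 37 °C under 5% CO2. Cells were then fixed, washed and stained with sulforhodamine B, excess dye was removed with acetic acid, bound dye was recovered in Tris-EDTA buffer, and colour intensity was read on an ELISA reader.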
(In general: In SRB staining, fixed cells bind dye roughly in proportion to their protein.)

The subject of a further assay is MCF7. In words: Cytotoxicity against human MCF7 cells after 48 hrs by SRB assay. In kind it is functional, cell-based. Put shortly: as §1

Consider `COc1cc(C2Sc3ccccc3C(=O)N2c2ccc(S(=O)(=O)Nc3ccccn3)cc2)cc(OC)c1OC` (stereo unspecified), for which, in assay [1], the Ki is 48700 nM.
In assay [1], `O=C1c2ccccc2SC(c2c[nH]c3ccccc23)N1c1ccc(S(=O)(=O)Nc2ccccn2)cc1` (stereo unspecified) returned a Ki of 553 nM.
Compound `COc1ccc(C2SCC(=O)N2c2ccc(S(=O)(=O)Nc3ccccn3)cc2)c(O)c1` (stereo unspecified) displayed a Ki in assay [1] of 15400 nM. This Ki is about 28-fold higher than that of the compound before.
`Nc1ccc(S(=O)(=O)Nc2ccccn2)cc1` [SULFAPYRIDINE] showed a Ki in assay [1] of 3590 nM.
The same measure, in the same setting: under `O=S(=O)(Nc1ccccn1)c1ccc(/N=C/[C@H](O)[C@H](O)[C@@H](O)[C@@H](O)CO)cc1` stands 331 nM; under `COc1ccc(C2Sc3ccccc3C(=O)N2c2ccc(S(=O)(=O)Nc3ccccn3)cc2)c(O)c1` (stereo unspecified), 4720 nM.
For `COc1cc(C2SCC(=O)N2c2ccc(S(=O)(=O)Nc3ccccn3)cc2)cc(OC)c1OC` (stereo unspecified), in assay [1], the Ki amounted to 5320 nM.
As for `O=c1[nH]cc(F)c(=O)[nH]1` [FLUOROURACIL], the IC50 stood at 1.01 µg/mL (≈ 7.76 µM) in the assay on HeLa and 0.67 µg/mL (≈ 5.15 µM) with MCF7.
In assay [1], `COc1ccc(C2SCC(=O)N2c2ccc(S(=O)(=O)Nc3ccccn3)cc2)cc1OC` (stereo unspecified) registered a Ki of 1050 nM. This counts as single-digit micromolar.
Still for that read-out and setting: under `COc1ccc(C2Sc3ccccc3C(=O)N2c2ccc(S(=O)(=O)Nc3ccccn3)cc2)cc1OC` (stereo unspecified) stands 2510 nM.
On the same count and under the same terms, under `COc1ccc(/C=N/c2ccc(S(=O)(=O)Nc3ccccn3)cc2)c(O)c1` stands 258 nM.
On the same count and under the same terms, under `O=C1CSC([C@H](O)[C@H](O)[C@@H](O)[C@@H](O)CO)N1c1ccc(S(=O)(=O)Nc2ccccn2)cc1` (stereo partly specified) stands 2350 nM.
`COc1ccc(/C=N/c2ccc(S(=O)(=O)Nc3ccccn3)cc2)cc1OC` came in with a Ki in assay [1] of 258 nM.
On the same count and under the same terms, under `COc1ccc(C2SCC(=O)N2c2ccc(S(=O)(=O)Nc3ccccn3)cc2)cc1` (stereo unspecified) stands 705 nM.
Same read-out and setting: under `COc1cc(/C=N/c2ccc(S(=O)(=O)Nc3ccccn3)cc2)cc(OC)c1OC` stands 526 nM.
